Measured values taken from ChEMBL document CHEMBL3400039, “Design, synthesis and in vitro cell-based evaluation of the anti-cancer activities of hispolon analogs” (Bioorg Med Chem, 2015).
The source made the active and inactive calls. The rule behind the calls is not given here.

Key:
MDCK = test: Cytotoxicity against MDCK cells after 72 hrs by MTT assay; assay type: cell-based; conditions: Canis lupus familiaris
Procedure, shortened: (§1)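 Cells kept as adherent monolayers in DMEM with 10% FBS, 37°C, 5% CO2. Trypsin-harvested, seeded at 5 × 10^3 cells/well, then exposed to compound at 0.1 to 100 µM for 72 h. MTT (4 mg/ml) added for 4 h, formazan dissolved in DMSO, absorbance read at 570 nm. At least three experiments, each in triplicate; mean±SD.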

PC-3 [1] = test: Induction of morphological changes in human PC3 cells up to 100 uM after 68 hrs by inverted microscopy; assay type: functional, cell-based
Procedure, shortened: (§2)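 Cells grown in DMEM/10% FBS and treated in triplicate for 68 h. Photographed with an inverted microscope at 20X alongside untreated wells. Images scored double-blind for cell size, shape, number and debris.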

MCF7 = test: Cytotoxicity against human MCF7 cells after 72 hrs by MTT assay; assay type: functional, cell-based; conditions: for IC50: MCF7, 72 h; procedure, shortened: as §1
HEK293 [2] = test: Resistance index, ratio of IC50 for HEK293 cells expressing ABCB1 to IC50 for HEK293 cells expressing pcDNA3.1; design: species or system Homo sapiens
Procedure, shortened: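 Fold resistance is the IC50 in P-glycoprotein-overexpressing HEK293/ABCB1 cells divided by the IC50 in empty-vector HEK293/pcDNA3.1 cells. IC50s from the 72 h MTT assay; paclitaxel was the positive-control ABCB1 substrate.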

[3] = (§3) Cytotoxicity against human PC3 cells after 72 hrs by MTT assay; assay type: functional, cell-based; conditions: PC-3, 72 h; procedure, shortened: as §1
HCT-116 [4] = test: Induction of morphological changes in human HCT116 cells up to 100 uM after 68 hrs by inverted microscopy; assay type: functional, cell-based; procedure, shortened: as §2
MDA-MB-231 = test: Cytotoxicity against human MDA-MB-231 cells after 72 hrs by MTT assay; assay type: functional, cell-based; conditions: for IC50: MDA-MB-231, 72 h; procedure, shortened: as §1
[5] = (§4) Cytotoxicity against human HCT116 cells after 72 hrs by MTT assay; assay type: functional, cell-based; conditions: HCT-116, 72 h; procedure, shortened: as §1
HEK293 [6] = test: Cytotoxicity against HEK293 cells expressing ABCB1 after 72 hrs by MTT assay; assay type: functional, cell-based; conditions: Homo sapiens, HEK293, 72 h; procedure, shortened: as §1
[7] = (§5) Cytotoxicity against human S1 cells after 72 hrs by MTT assay; assay type: functional, cell-based; conditions: S1, 72 h; procedure, shortened: as §1
HCT-116 [8] = test: Induction of morphological changes in human HCT116 cells assessed as increase in cell size at 1 uM after 68 hrs by inverted microscopy; assay type: functional, cell-based; procedure, shortened: as §2
HCT-116 [9] = test: Potency index, ratio of IC50 for hispolon to IC50 for compound for human HCT116 cells after 72 hrs by MTT assay; assay type: functional
Procedure, shortened: (§6)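 Ratio of the hispolon IC50 to the analog IC50 in the same cancer line. Both IC50s come from the 72 h MTT assay (0.1–100 µM), with survival curves fitted by the Bliss method.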

HCT-116 [10] = test: Reduction in mitochondrial membrane potential in human HCT116 cells after 4 hrs by Mitotracker red staining based flow cytometry (reference value: 27.56%); assay type: functional, cell-based
Procedure, shortened: (§7)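 HCT-116 cells in 6-well plates, exposed in complete medium with or without compound (0.5 or 5 µM) for 4 h. Harvested and stained with MitoTracker Red for 30 min at 37°C, washed in PBS, then given Alexa Fluor 488 annexin V in annexin-binding buffer for 15 min. Flow cytometry with emission read at 530 and 585 nm; quadrant analysis against untreated control.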

DU-145 [11] = test: Potency index, ratio of IC50 for hispolon to IC50 for compound for human DU145 cells after 72 hrs by MTT assay; assay type: functional; procedure, shortened: as §6
HEK293 [12] = test: Ratio of IC50 for HEK293 cells expressing pcDNA3.1 to IC50 for human PC3 cells
Procedure, shortened: (§8)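 Selectivity ratio of the IC50 in empty-vector HEK293/pcDNA3.1 cells to the IC50 in each cancer line. IC50s from the 72 h MTT assay (0.1–100 µM, Bliss method, ≥3 experiments in triplicate).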

PC-3 [13] = test: Induction of morphological changes in human PC3 cells assessed as increase in cell size at 1 uM after 68 hrs by inverted microscopy; assay type: functional, cell-based; procedure, shortened: as §2
HCT-116 [14] = test: Induction of apoptosis in human HCT116 cells at 5 uM after 4 hrs by Alexa fluor 488 annexin V staining based flow cytometry (reference value: 5.58%); assay type: functional; procedure, shortened: as §7
PC-3 [15] = test: Potency index, ratio of IC50 for hispolon to IC50 for compound for human PC3 cells after 72 hrs by MTT assay; assay type: functional; procedure, shortened: as §6
HCT-116 [16] = test: Reduction in mitochondrial membrane potential in human HCT116 cells at 5 uM after 4 hrs by Mitotracker red staining based flow cytometry (reference value: 27.56%); assay type: functional; design: scale not given: the % may be the effect or the level left; procedure, shortened: as §7
PC-3 [17] = test: as §3; assay type: functional, cell-based; procedure, shortened: as §1
HCT-116 [18] = test: Reduction in mitochondrial membrane potential in human HCT116 cells at 0.5 uM after 4 hrs by Mitotracker red staining based flow cytometry (reference value: 27.56%); assay type: functional; design: scale not given: the % may be the effect or the level left; procedure, shortened: as §7
HEK293 [19] = test: Ratio of IC50 for HEK293 cells expressing pcDNA3.1 to IC50 for human DU145 cells; procedure, shortened: as §8
HCT-116 [20] = test: Induction of apoptosis in human HCT116 cells at 0.5 uM after 4 hrs by Alexa fluor 488 annexin V staining based flow cytometry (reference value: 5.58%); assay type: functional; procedure, shortened: as §7
HCT-116 [21] = test: as §4; assay type: functional, cell-based; procedure, shortened: as §1
HEK293 [22] = test: Ratio of IC50 for HEK293 cells expressing pcDNA3.1 to IC50 for human S1 cells; procedure, shortened: as §8
HEK293 [23] = test: Cytotoxicity against HEK293 cells expressing pcDNA3.1 after 72 hrs by MTT assay; assay type: cell-based; conditions: Homo sapiens, HEK293, 72 h; procedure, shortened: as §1
DU-145 [24] = test: Cytotoxicity against human DU145 cells after 72 hrs by MTT assay; assay type: functional, cell-based; procedure, shortened: as §1
[25] = Potency index, ratio of IC50 for hispolon to IC50 for compound for human S1 cells after 72 hrs by MTT assay; assay type: functional; procedure, shortened: as §6
S1 = test: as §5; assay type: functional, cell-based; procedure, shortened: as §1
HEK293 [26] = test: Ratio of IC50 for HEK293 cells expressing pcDNA3.1 to IC50 for human HCT116 cells; procedure, shortened: as §8

In the case of `COc1cc(CCC(=O)CC(C)=O)ccc1O`, the IC50 (MDCK) is reported as 72.5 µM, the Activity (PC-3 [1]) is reported as “inactive” and the IC50 (MCF7) is reported as greater than 100 µM. For the same compound, the “Ratio IC50” value (HEK293 [2]) was 1, the IC50 [3] was greater than 100 µM and the Activity (HCT-116 [4]) was “inactive”. For the same compound, the IC50 (MDA-MB-231) was greater than 100 µM, the IC50 [5] was 80.8 µM and the IC50 (HEK293 [6]) was 92.5 µM. For the same compound, the IC50 [7] was 98.2 µM.

With `COc1cc(/C=C/C(=O)CC(C)=O)ccc1O` the IC50 (MDCK) was 13.1 µM, the Activity (HCT-116 [8]) was “Active” and the “Ratio IC50” value (HCT-116 [9]) was 3.7. The Activity (HCT-116 [10]) was “Dose-dependent effect”, the Ratio IC50 (DU-145 [11]) was 5.5 and the Activity (MCF7) was “Dose-dependent effect”. The IC50 (MCF7) was 7.4 µM, the “Ratio IC50” value (HEK293 [2]) was 1.2 and the “Ratio IC50” value (HEK293 [12]) was 2. For the same compound, the Activity (PC-3 [13]) was “Active”, the Activity (HCT-116 [14]) was 11.69% and the “Ratio IC50” value (PC-3 [15]) was 2. The Activity (HCT-116 [16]) was 72.74%, the Activity (PC-3 [17]) was “Dose-dependent effect” and the IC50 [3] was 6.3 µM. For the same compound, the Activity (HCT-116 [18]) was 84.88%, the Ratio IC50 (HEK293 [19]) was 3 and the Activity (MDA-MB-231) was “Dose-dependent effect”. For the same compound, the IC50 (MDA-MB-231) was 9.7 µM, the Activity (HCT-116 [20]) was 2.64% and the Activity (HCT-116 [21]) was “Dose-dependent effect”. For the same compound, the IC50 [5] was 1.4 µM, the “Ratio IC50” value (HEK293 [22]) was 9 and the IC50 (HEK293 [23]) was 15.8 µM. The IC50 (HEK293 [6]) was 18.9 µM, the Activity (DU-145 [24]) was “Dose-dependent effect” and the IC50 (DU-145 [24]; DU-145, 72 h) was 5.2 µM. The Ratio IC50 [25] was 4.7, the IC50 [7] was 1.8 µM and the Activity (S1) was “Dose-dependent effect”. For the same compound, the Ratio IC50 (HEK293 [26]) was 11.
